According to ChEMBL document CHEMBL4118127, “Structure activity relationship studies on rhodanines and derived enethiol inhibitors of metallo-β-lactamases” (Bioorg Med Chem, 2018):
Active and inactive are the calls of the source.

Tests used:
[1] = molecular target: Beta-lactamase CTX-M (Escherichia coli) (UniProt Q9EXV5); test: Inhibition of recombinant Escherichia coli EO516 N-terminal His6-tagged CTX-M using FC5 as substrate at 200 uM preincubated at 10 to 300 mins followed by substrate addition
[2] = molecular target: Beta-lactamase OXA-10 (Pseudomonas aeruginosa) (UniProt P14489); test: Inhibition of recombinant Pseudomonas aeruginosa OXA-10 at 200 uM using FC5 as substrate
Sequence of Beta-lactamase OXA-10 (Pseudomonas aeruginosa) (P14489 whole entry, the tested form may be a part): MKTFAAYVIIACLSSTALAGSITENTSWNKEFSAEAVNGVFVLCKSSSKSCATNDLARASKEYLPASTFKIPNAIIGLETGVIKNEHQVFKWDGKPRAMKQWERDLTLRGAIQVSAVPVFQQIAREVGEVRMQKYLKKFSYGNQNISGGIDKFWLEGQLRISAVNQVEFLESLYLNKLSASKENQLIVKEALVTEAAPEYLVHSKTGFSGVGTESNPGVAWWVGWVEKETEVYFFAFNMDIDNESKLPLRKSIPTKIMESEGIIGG

[3] = molecular target: Beta-lactamase TEM (Bacteria) (UniProt P62593); test: Inhibition of recombinant N-terminal His-tagged Escherichia coli TEM1 (24 to 286 residues) expressed in Escherichia coli BL21(DE3) at 200 uM using FC5 as substrate
Sequence of Beta-lactamase TEM (Bacteria) (P62593 whole entry, the tested form may be a part): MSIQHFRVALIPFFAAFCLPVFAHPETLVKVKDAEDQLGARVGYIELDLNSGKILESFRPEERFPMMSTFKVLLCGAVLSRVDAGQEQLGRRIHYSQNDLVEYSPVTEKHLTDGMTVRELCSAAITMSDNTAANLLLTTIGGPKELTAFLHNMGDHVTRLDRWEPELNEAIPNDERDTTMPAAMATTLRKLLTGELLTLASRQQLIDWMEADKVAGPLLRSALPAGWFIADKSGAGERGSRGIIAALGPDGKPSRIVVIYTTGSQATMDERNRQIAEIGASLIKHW

[4] = molecular target: Beta-lactamase (Escherichia coli K-12) (UniProt P00811); test: Inhibition of recombinant Escherichia coli AmpC at 200 uM using FC5 as substrate preincubated at 10 to 300 mins followed by substrate addition
Sequence of Beta-lactamase (Escherichia coli K-12) (P00811 whole entry, the tested form may be a part): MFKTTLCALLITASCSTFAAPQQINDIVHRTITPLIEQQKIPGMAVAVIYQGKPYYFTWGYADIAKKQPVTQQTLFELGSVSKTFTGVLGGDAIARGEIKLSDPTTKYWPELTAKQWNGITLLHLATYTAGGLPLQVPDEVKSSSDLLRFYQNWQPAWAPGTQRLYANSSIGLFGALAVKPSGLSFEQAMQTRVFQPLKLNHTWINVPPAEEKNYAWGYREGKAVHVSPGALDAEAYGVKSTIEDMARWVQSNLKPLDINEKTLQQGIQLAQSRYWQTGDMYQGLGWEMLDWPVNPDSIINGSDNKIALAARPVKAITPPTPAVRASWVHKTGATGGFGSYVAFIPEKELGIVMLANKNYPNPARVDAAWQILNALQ

[5] = test system: Bacteria; test: Inhibition of recombinant full-length bacterial His6-tagged VIM2 (27 to 266 residues) expressed in Escherichia coli BL21 (DE3) cells using FC4-FC5 as substrate assessed as residual activity at 100 uM by fluorescence-based assay
[6] = test system: Bacteria; test: Inhibition of recombinant bacterial IMP1 expressed in Escherichia coli BL21 (DE3) cells using FC4-FC5 as substrate assessed as residual activity at 100 uM by fluorescence-based assay
In short: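 IMP-1 was incubated with inhibitor for 10 min before substrate was added. Residual activity was calculated from the initial rate of FC5 hydrolysis.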

[7] = molecular target: Metallo-beta-lactamase type 2 (Aeromonas hydrophila) (UniProt P26918); test: Inhibition of Aeromonas hydrophila CphA at 100 uM using fluorogenic cephalosporin as substrate
Sequence of Metallo-beta-lactamase type 2 (Aeromonas hydrophila) (P26918 whole entry, the tested form may be a part): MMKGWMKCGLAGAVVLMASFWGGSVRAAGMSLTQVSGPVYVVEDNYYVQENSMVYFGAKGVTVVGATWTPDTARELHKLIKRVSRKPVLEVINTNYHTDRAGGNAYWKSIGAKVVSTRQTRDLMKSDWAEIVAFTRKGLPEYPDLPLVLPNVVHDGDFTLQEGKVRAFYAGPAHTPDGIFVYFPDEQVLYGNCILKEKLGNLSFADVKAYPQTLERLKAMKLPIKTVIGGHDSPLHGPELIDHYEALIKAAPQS

[8] = test system: Bacteria; test: Inhibition of recombinant full-length bacterial His6-tagged SPM1 (29 to 276 residues) expressed in Escherichia coli BL21 (DE3) cells at 100 uM using FC4-FC5 as substrate by fluorescence-based assay
[9] = test system: Bacteria; test: Inhibition of recombinant bacterial IMP1 expressed in Escherichia coli BL21 (DE3) cells at 100 uM using FC4-FC5 as substrate by fluorescence-based assay
[10] = test system: Bacteria; test: Inhibition of recombinant full-length bacterial His6-tagged VIM2 (27 to 266 residues) expressed in Escherichia coli BL21 (DE3) cells at 100 uM using FC4-FC5 as substrate by fluorescence-based assay
[11] = molecular target: T1, Metallo-beta-lactamase type 2 (Bacillus cereus) (UniProt P04190); test: Inhibition of recombinant bacterial BC2 expressed in Escherichia coli BL21 (DE3) cells at 100 uM using FC4-FC5 as substrate by fluorescence-based assay
T1 sequence (whole entry): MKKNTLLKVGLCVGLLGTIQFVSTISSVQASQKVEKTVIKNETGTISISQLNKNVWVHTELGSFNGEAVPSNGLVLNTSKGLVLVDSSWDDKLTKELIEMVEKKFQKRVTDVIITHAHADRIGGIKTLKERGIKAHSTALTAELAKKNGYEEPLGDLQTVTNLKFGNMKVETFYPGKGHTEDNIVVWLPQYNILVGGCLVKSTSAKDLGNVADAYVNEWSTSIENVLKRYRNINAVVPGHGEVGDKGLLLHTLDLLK

[12] = test system: Bacteria; test: Inhibition of recombinant bacterial NDM1 expressed in Escherichia coli BL21 (DE3) cells at 100 uM using FC5 as fluorogenic reporter substrate preincubated at 10 to 300 mins followed by substrate addition
[13] = molecular target: Beta-lactamase (Escherichia coli K-12) (UniProt P00811); test: Inhibition of recombinant Escherichia coli AmpC assessed as residual activity at 200 uM using FC5 as substrate preincubated at 10 to 300 mins followed by substrate addition
[14] = molecular target: Beta-lactamase OXA-10 (Pseudomonas aeruginosa) (UniProt P14489); test: Inhibition of recombinant Pseudomonas aeruginosa OXA-10 using FC5 as substrate assessed as residual activity at 200 uM
[15] = molecular target: Beta-lactamase TEM (Bacteria) (UniProt P62593); test: Inhibition of recombinant N-terminal His-tagged Escherichia coli TEM1 (24 to 286 residues) expressed in Escherichia coli BL21(DE3) using FC5 as substrate assessed as residual activity at 200 uM

SMILES	inhibition [1]	inhibition [2]	inhibition [3]	inhibition [4]	other results
CC1=N/C(=C\c2ccc(F)cc2)C(=O)O1	inactive	inactive	inactive	inactive	Activity [5]: 100%; Activity [6]: 100%
O=C(O)C(O)Cc1ccccc1 (centres undefined)	–	–	–	–	inhibition [7]: inactive; inhibition [8]: inactive; inhibition [9]: inactive; inhibition [10]: inactive; inhibition [11]: inactive; inhibition [12]: inactive
O=C(O)/C(O)=C/c1ccc(F)cc1	inactive	inactive	inactive	inactive	Activity [5]: 100%; Activity [6]: 100%
O=C(O)C(O)c1ccccc1 (centres undefined)	–	–	–	–	inhibition [7]: inactive; inhibition [8]: inactive; inhibition [9]: inactive; inhibition [10]: inactive; inhibition [11]: inactive; inhibition [12]: inactive
CN1CCN(NC(=O)CN2C(=O)/C(=C/c3c4ccccc4cc4ccccc34)SC2=S)CC1	–	–	–	–	Activity [13]: 1%; Activity [14]: 41%
O=C(O)/C(S)=C/c1c(Cl)ccc(Cl)c1Cl	inactive	inactive	inactive	inactive	–
COc1ccc(/C=C2\SC(=S)N(CC(=O)O)C2=O)cc1	inactive	inactive	inactive	inactive	–
O=C(O)/C(S)=C/c1c(Cl)cccc1Cl	inactive	inactive	inactive	inactive	–
CN1CCN(NC(=O)CN2C(=O)/C(=C/c3ccccc3F)SC2=S)CC1	inactive	inactive	inactive	inactive	–
O=C(O)CN1C(=O)/C(=C/c2ccc(Br)cc2)SC1=S	inactive	inactive	inactive	inactive	–
O=C(O)CN1C(=O)/C(=C/c2cc(Cl)ccc2Cl)SC1=S	inactive	inactive	inactive	inactive	–
CN1CCN(NC(=O)CN2C(=O)/C(=C/c3c(F)cccc3F)SC2=S)CC1	inactive	inactive	inactive	inactive	–
O=C(O)/C(S)=C/c1c2ccccc2cc2ccccc12	–	–	–	–	Activity [15]: 40%
O=C(O)/C(S)=C/c1ccccc1I	inactive	inactive	inactive	inactive	–
Cc1cccc(C)c1/C=C1\SC(=S)N(CC(=O)NN2CCN(C)CC2)C1=O	inactive	inactive	inactive	inactive	–
O=C(O)/C(S)=C/c1csc2ccccc12	inactive	inactive	inactive	inactive	–
O=C(O)CN1C(=O)/C(=C/c2ccccc2I)SC1=S	inactive	inactive	inactive	inactive	–
O=C(O)/C(S)=C/c1ccccc1Cc1ccc2ccccc2c1	inactive	inactive	inactive	inactive	–
O=C(O)/C(S)=C/c1ccccc1	inactive	inactive	inactive	inactive	–
COc1ccc(/C=C(\S)C(=O)O)cc1	inactive	inactive	inactive	inactive	–
CN1CCN(NC(=O)CN2C(=O)/C(=C/c3c(F)ccc(F)c3F)SC2=S)CC1	inactive	inactive	inactive	inactive	–
O=P(O)(O)C(O)c1ccc(Br)cc1F (centres undefined)	inactive	inactive	inactive	inactive	Activity [5]: 100%; Activity [6]: 100%
O=P(O)(O)C(S)c1ccc(Br)cc1F (centres undefined)	inactive	inactive	inactive	inactive	Activity [5]: 100%; Activity [6]: 100%
